Shown are actives, neighbours in structure and some others; about 3.8% of the full set was active somewhere.
HSF1 activator – increases HSF-1 driven luciferase reporter signal. activation, % at 9 µM. NIH3T3-HGL HSF-1 luciferase reporter, MG132, 8 h; 100% = twice DMSO control signal. AID 504408. hit rate 1.7% among 300,000;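 active = mean replicate activation of at least 50% with a set share of replicates each reaching 50%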;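 also: 0% = median of the neutral control wells and 100% = twice that signal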
Hep lipid drop – hepatic lipid droplet formation modulation. hit rate 0.4% among 240,000. AML12 mouse hepatocytes, oleate lipid droplets, BODIPY imaging. inhibition, % at 6.5 µM;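 active = lipid droplet intensity inhibited by at least 50%, with more than 500 cells counted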
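Test system: AML12 mouse liver cells; schedule: overnight exposure; technique: high-content imaging of BODIPY-stained droplets and DAPI nuclei; read-out: % inhibition of corrected integrated BODIPY droplet signal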
HSF1 inhib – HSF1 inhibition | NIH3T3-HGL HSE-luciferase, MG132-induced, luminescence 8 h; stronger effect = lower value | activity change, negative = inhibition, % at 7.5 µM (by protocol) | hit rate 0.77% among 300,000;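 active = more than half of replicate wells show activity change below -50%, luminescence cut by over half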;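 also: luciferase reports HSF-1 transcriptional activity via heat shock element; 0% = median of DMSO wells and -100% = zero luminescence signal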
HSP90 inh – blocks HSP90-mediated luciferase refolding in reticulocyte lysate. Rabbit reticulocyte lysate, luciferase refolding luminescence, 3 h. inhibition, % at 5.6 µM. hit rate 0.91% among 290,000;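 active = inhibition above the screen-wide mean plus 3 SD, computed separately per campaign, cut at about 16% in these data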;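 also: 0% = DMSO wells and 100% = 60 µM geldanamycin wells; inhibitors lower the luminescence because luciferase stays unfolded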
HCV NS3 hel inh – inhibitors of Hepatitis C virus NS3 helicase. NS3 helicase DNA unwinding, Cy5 molecular beacon fluorescence. inhibition, % at 10.9 µM. hit rate 0.56% among 290,000;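 active = inhibition above the mean of all tested compounds plus 3 SD, set per campaign, cut at about 35% in these data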;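 also: 0% = DMSO wells and 100% = thioflavine S control wells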
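Test system: hepatitis C virus NS3 helicase domain fragment enzyme. Also added: annealed dual-labelled DNA beacon duplex, ATP-started. Timing: 60 min unwinding reaction at 25 °C after ATP addition. Technique: Cy5 fluorescence. Measure: % inhibition of unwinding.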
Lipid drop inh – confirmation of inhibitors of hepatic lipid droplet formation | shares compounds with Hep lipid drop | AML12 mouse hepatocytes, BODIPY lipid droplet imaging; droplets induced with 100 µM oleic acid | inhibition, % at 5.2 µM | hit rate 65% among 870;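 active = inhibition of lipid droplet metric at least 50%, with more than 300 cells in each of four replicates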;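 also: plate controls were DMSO with oleic acid for no effect and 5 µM Triacsin-C for full effect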
AML12 cytotox – AML12 hepatocyte cytotoxicity (counter-screen) | shares compounds with Hep lipid drop | AML12 mouse hepatocytes, DAPI nuclear morphology cytotoxicity imaging; stronger effect = higher value; cells fed 100 µM oleate overnight | z-score at 5 µM | hit rate 3% among 870; in the data active = z-score above about 6.3;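 also: compound exposure lasted overnight at 37 °C before fixation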
AML12 tox conf – AML12 hepatocyte cytotoxicity, confirmed. shares compounds with Hep lipid drop. AML12 mouse hepatocyte viability, ATP luminescence; cells loaded with 100 µM oleic acid. cytotoxicity, % at 50 µM. 530 tested, under 10 active;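 active = cytotoxicity above 50% in each of four replicates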;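 also: compound exposure lasted overnight at 37 °C before the ATP read; 0% = DMSO-treated cells and 100% = wells with no cells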
Numbers without * were called inactive; ? = inconclusive; · = not tested or not shown.

SMILES	HSF1 activator	Hep lipid drop	HSF1 inhib	HSP90 inh	HCV NS3 hel inh	Lipid drop inh	AML12 cytotox	AML12 tox conf
COC(=O)[C@@H](NC(=O)O[C@@H]1C(=O)c2ccc(OC)cc2O[C@H]1c1cccc(C(F)(F)F)c1)C(C)C	-29.7	-4.0	-17.1	0.0	-6.7	·	·	·
CCn1c(SCC(=O)NC2CCCC2)nnc1C(C)C	13.9	-3.4	-3.6	6.8	20.5	·	·	·
COc1ccc(OC)c2sc(NC(=O)C3=COCCO3)nc12	6.8	·	5.5	-1.9	-7.2	·	·	·
CCOc1ccc(CCNC(=O)c2cc(C)nc3ccccc23)cc1OCC	-14.2	62.2*	-0.5	-2.4	5.0	70.8*	0.0409	17.1
Cc1cccc(NC(=O)[C@H](C)NC(=O)[C@@H]2Cc3ccccc3CN2C(=O)OC(C)(C)C)c1	-10.9	61.9*	-9.1	3.7	4.5	99.9*	0.467	11.7
Cc1[nH]c(C)c(S(=O)(=O)N2CCCCC2)c1C(=O)N1CCCC1	11.2	7.3	0.0	-3.3	2.2	·	·	·
COC(=O)c1ccc(NS(=O)(=O)c2ccc3c(c2)n(C)c(=O)n3C)cc1	-5.8	53.1*	-0.7	-0.6	-1.0	15.7	0.164	·
CCOc1ccc(CCNC(=O)CCOc2cc(C)ccc2C)cc1OCC	-5.2	97.5*	1.1	4.8	-7.7	111.2*	-0.471	14.9
CCN(CC)S(=O)(=O)c1ccc(N2C(=O)CC2(/C=C/c2ccccc2)C(=O)NC2CCCC2)cc1 (centres undefined)	-1.1	62.8*	-1.9	-0.5	0.6	74.0	0.43	·
CCC(=O)OCC(=O)Nc1ccc([N+](=O)[O-])cc1OC	-12.8	0.8	-9.7	-2.0	-2.7	·	·	·
Cc1ccc(C(=O)NCCc2nc3ccccc3[nH]2)cc1[N+](=O)[O-]	-32.6	82.4*	-17.1	4.8	21.7	94.2*	-0.0736	18.1
CCOc1ccccc1NC(=O)CCCNC(=O)Cn1cnc2sc(C)c(C)c2c1=O	9.6	58.7*	-4.4	5.8	13.1	64.3	-0.0532	9.4
O=C(NC1CCC(O)CC1)c1ccc(-c2ccc([N+](=O)[O-])cc2)o1 (centres undefined)	-0.2	-8.8	3.9	4.2	20.8	·	·	·
Cc1ccc(N2C(=O)CC(NNc3nc4ccccc4s3)C2=O)cc1C (centres undefined)	?	-2.0	52.5	-6.4	8.2	·	·	·
COc1cc(C)ccc1OCCOCCOc1cccc2ccc(C)nc12	10.7	-16.7	-4.6	-1.3	0.4	·	·	·
O=C1NC(Cc2ccccc2)C(=O)N1CC(=O)N1CCCc2ccccc21 (centres undefined)	-7.3	2.8	-5.3	4.8	9.0	·	·	·
O=C1c2ccccc2C2=Nc3ccccc3SC(c3cccc(F)c3)C12 (centres undefined)	-4.3	65.6*	3.0	-1.0	-11.6	65.0	8.8*	·
COc1ccc(OC)c(-c2csc(NC(=O)C3=COCCO3)n2)c1	35.0	·	10.1	·	·	·	·	·
CN(C)c1ccc(C(C(=O)NC2CCCC2)N(C(=O)c2csnn2)C2CC2)cc1 (centres undefined)	12.8	-4.6	7.3	-2.9	-4.0	·	·	·
COC(=O)c1sc(SC)c(-c2ccon2)c1C	0.5	-9.6	1.3	-1.4	-0.9	·	·	·
COc1ccc(/C=C/C(=O)NCC2COc3ccccc3O2)c(OC)c1 (centres undefined)	16.0	65.4*	8.4	-4.6	4.7	83.5*	0.483	12.9
CCOc1ccc(NC(=O)CCSc2nc3c(c(CC)c2C#N)C(=O)CC(C)(C)C3)cc1	1.8	55.1*	0.6	2.4	4.6	86.2*	-0.0553	1.9
O=[N+]([O-])c1cc(Cl)ccc1NCCNc1ncc(C(F)(F)F)cc1Cl	14.5	52.0*	8.2	0.4	-15.4	44.1	0.601	·
Cc1cc(C)n(CCC(=O)N/N=C/c2ccc(Cl)c([N+](=O)[O-])c2)n1	48.2	-3.4	13.9	-3.4	-1.4	·	·	·
CN(C)CCCNS(=O)(=O)c1ccc(NC2CCCCCC2)c([N+](=O)[O-])c1	-7.8	-29.7	-11.9	4.7	-66.4	·	·	·
SMILES	HSF1 activator	Hep lipid drop	HSF1 inhib	HSP90 inh	HCV NS3 hel inh	Lipid drop inh	AML12 cytotox	AML12 tox conf
COC(=O)Cn1c(O)c(N=NC(=O)CNC(=O)COc2cccc(C)c2)c2ccccc21	9.9	68.4*	3.1	0.4	-32.9	24.9	-1.11	·
Cc1nn(Cc2ccc(F)cc2)c(C)c1NC(=O)C1c2ccccc2Oc2ccccc21	-2.9	61.7*	9.1	-2.8	-26.6	92.0*	-0.103	-1.4
O=[N+]([O-])c1cc2c(c(CSc3nnc(Nc4ccccc4)s3)c1)OCOC2	2.0	64.1*	-4.3	-3.1	-5.2	93.2*	-1.64	8.6
CCC1(CC)Nc2ccccc2C(=O)N1c1ccc(OC)cc1	27.8	15.4	33.5	10.6	-2.0	·	·	·
Cc1nc2ccccc2nc(=O)c1NNc1ccccc1	65.1*	59.2*	18.7	-3.7	-9.3	59.2*	2.25	·
N#Cc1cnn2c(-c3ccc(Cl)cc3Cl)ccnc12	-10.2	-17.6	-13.9	-0.4	2.6	·	·	·
COc1cc(/C=N/NC(=O)c2cccc(S(=O)(=O)N3CCCCC3)c2)cc(Br)c1O	6.5	-14.1	-4.2	0.5	12.7	·	·	·
CN(Cc1ccc(Cl)cc1Cl)C(=O)c1cc(=O)c2ccccc2o1	21.7	-4.4	5.6	0.0	0.2	·	·	·
CCCCNC(=O)c1ccc2c(c1)N(C)C(=O)c1ccccc1S2	24.4	77.6*	12.1	-4.5	-2.4	70.5*	0.54	12.7
CCN1C(=O)c2ccccc2Sc2ccc(C(=O)NCCC(C)C)cc21	19.1	94.8*	10.9	-4.0	-5.8	98.1*	0.796	·
O=c1c2cc(Cl)ccc2nc(-c2ccc([N+](=O)[O-])cc2)n1O	14.3	-3.9	0.7	-2.9	-5.9	·	·	·
C=CCN(C(=O)c1csnn1)C(C(=O)NCc1ccc(F)cc1)c1ccccc1F (centres undefined)	0.9	25.2	-3.7	-3.0	3.5	·	·	·
COc1ccccc1CNS(=O)(=O)c1ccc2c(c1)CC(C)N2C(=O)C1CCC1 (centres undefined)	-4.0	64.4*	-3.2	-3.2	-0.3	99.3*	0.0839	21.5
O=C(NCc1ccccc1)C(c1ccccc1F)N(C(=O)c1csnn1)C1CCCC1 (centres undefined)	3.8	71.3*	1.0	0.2	-3.9	92.2*	-0.753	12.5

High-throughput results as filed in PubChem BioAssay.
